# Measured values reported in ChEMBL document CHEMBL5303300, “EUbOPEN Chemogenomics Library - Multiplex” (2023).
# “And” between values parts separate entries of the source, which are not always exact repeats. Equal values may be shown once.
# System: U2OS
# Assay: Multiplex assay against U2OS
# Assay type: toxicity, cell-based
# Details: human, number of replicates 2
# In short: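 Hoechst33342, BioTracker Green Microtubule Cytoskeleton Dye, MitoTracker Red and Annexin V Alexa Fluor 680 were added to live cells at seeding, and imaging on a CQ1 microscope at 37°C and 5% CO2 followed compound addition. Gating by CellPathfinder machine learning separated cells into Hoechst high-intensity objects or normal cells, then normal cells into healthy, pyknosed or fragmented nuclei, then pyknosed cells into mitotic or apoptotic. Per cents of healthy-nucleus cells are reported for the tubulin, mitochondrial-mass and membrane-permeability phenotypes.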
# [1] = 12 h, 1 µM, compound concentration 1 uM
# [2] = 12 h, 10 µM, compound concentration 10 uM
# [3] = 24 h, 1 µM, compound concentration 1 uM
# [4] = 24 h, 10 µM, compound concentration 10 uM
# [5] = 48 h, 1 µM, compound concentration 1 uM
# [6] = 48 h, 10 µM, compound concentration 10 uM
smiles,measurement,setting,value
COc1nc2ccc([C@@](O)(c3ccc(Cl)cc3)c3cncn3C)cc2c(Cl)c1Cc1ccc(-n2cccn2)cc1 [JNJ-53721590],Population Healthy Nuclei (%),[1],56% and 85%
same,Population Hoechst High Intensity Objects (%),[1],0%
same,Population Membrane Permeable-Phenotype (%),[1],5% and 1%
same,Population Mitochondria Different-Phenotype (%),[1],0% and 20%
same,Population Normal (%),[1],100%
same,Population Pyknosed Nuclei (%),[1],16% and 10%
same,Population Tubulin-Different-Phenotype (%),[1],23% and 37%
same,Population Apoptotic (%),[2],74% and 57%
same,Population Fragmented Nuclei (%),[2],2% and 12%
same,Population Healthy Nuclei (%),[2],82% and 74%
same,Population Hoechst High Intensity Objects (%),[2],0%
same,Population Membrane Permeable-Phenotype (%),[2],29% and 21%
same,Population Mitochondria Different-Phenotype (%),[2],28% and 56%
same,Population Mitotic Cells (%),[2],25% and 42%
same,Population Normal (%),[2],99% and 100%
same,Population Pyknosed Nuclei (%),[2],14% and 12%
same,Population Tubulin-Different-Phenotype (%),[2],89% and 97%
same,Population Apoptotic (%),[3],50% and 62%
same,Population Fragmented Nuclei (%),[3],20% and 0%
same,Population Healthy Nuclei (%),[3],45% and 85%
same,Population Hoechst High Intensity Objects (%),[3],0%
same,Population Membrane Permeable-Phenotype (%),[3],0% and 1%
same,Population Mitochondria Different-Phenotype (%),[3],6% and 17%
same,Population Mitotic Cells (%),[3],50% and 37%
same,Population Normal (%),[3],100% and 99%
same,Population Pyknosed Nuclei (%),[3],34% and 13%
same,Population Tubulin-Different-Phenotype (%),[3],25% and 42%
same,Population Apoptotic (%),[4],79% and 36%
same,Population Fragmented Nuclei (%),[4],3% and 12%
same,Population Healthy Nuclei (%),[4],78% and 64%
same,Population Hoechst High Intensity Objects (%),[4],0%
same,Population Membrane Permeable-Phenotype (%),[4],34% and 35%
same,Population Mitochondria Different-Phenotype (%),[4],43% and 54%
same,Population Normal (%),[4],99% and 100%
same,Population Pyknosed Nuclei (%),[4],18% and 22%
same,Population Tubulin-Different-Phenotype (%),[4],93%
same,Population Apoptotic (%),[5],70% and 81%
same,Population Healthy Nuclei (%),[5],86% and 54%
same,Population Hoechst High Intensity Objects (%),[5],0%
same,Population Mitochondria Different-Phenotype (%),[5],9% and 13%
same,Population Mitotic Cells (%),[5],29% and 18%
same,Population Normal (%),[5],99% and 100%
same,Population Pyknosed Nuclei (%),[5],10% and 26%
same,Population Apoptotic (%),[6],64% and 85%
same,Population Healthy Nuclei (%),[6],47% and 65%
same,Population Hoechst High Intensity Objects (%),[6],0%
same,Population Membrane Permeable-Phenotype (%),[6],57% and 47%
same,Population Mitochondria Different-Phenotype (%),[6],48% and 34%
same,Population Mitotic Cells (%),[6],35% and 14%
same,Population Normal (%),[6],100% and 99%
same,Population Pyknosed Nuclei (%),[6],24% and 26%
same,Population Tubulin-Different-Phenotype (%),[6],96% and 90%
